≈ marks a conversion by molar mass, not a printed value.
What was measured:
[1] = tested on: Mycobacterium tuberculosis; experiment: Antimicrobial activity against Mycobacterium tuberculosis H37Rv expressing GFP supplemented with casitone/glucose/tyloxapol assessed as reduction in bacterial growth measured on day 14; assay type: functional; details: 336 h, time 14 day
In short: (§1)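 Line 1 medium is 7H9 with ADC and 0.05% Tween80. Line 2 medium is 7H9 with 0.03% casitone, 0.4% glucose and 0.05% tyloxapol. Incubated at 37 °C, 5% CO2, humidified. Fluorescence (ex 485/em 520) read at day 14 and normalised to rifampicin (2× MIC) and 5% DMSO controls. MIC90 is the lowest concentration giving >90% inhibition.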

[2] = tested on: Mycobacterium tuberculosis; experiment: Antimicrobial activity against Mycobacterium tuberculosis H37Rv expressing GFP supplemented with albumin/dextrose/catalase/glucose/tween80 assessed as reduction in bacterial growth measured on day 14; assay type: functional; details: 336 h, time 14 day; in short: as §1
[3] = tested on: Mycobacterium tuberculosis; experiment: Antitubercular activity against Mycobacterium tuberculosis H37Rv assessed as reduction in microbial growth measured for 14 days; assay type: functional; details: 336 h, time 14 day
In short: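 Strains were H37Rv, the fluoroquinolone-resistant GyrA G88C mutant, and the dprE1 P116S and C387S mutants. All were cultured in standard Middlebrook 7H9 with ADC supplement.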

[4] = Cytotoxicity against HEK293 cells assessed as reduction in cell viability incubated for 20 hrs by resazurin staining based assay; assay type: toxicity; details: human
In short: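 HEK-293 cells grown in DMEM with 10% FBS, seeded at 5×10^3 cells/well into compound-containing plates, 20 h at 37 °C, 5% CO₂. Resazurin added for a further 3 h, fluorescence read at ex 560/em 590 nm. CC₅₀ from sigmoidal dose-response fit (variable top, bottom, slope) of inhibition vs log concentration. Highest concentration tested 32 µg/mL.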

[5] = Aqueous solubility of compound in PBS at pH6.5 incubated for 24 hrs by shake-flask method; assay type: physicochemical; details: pH 6.5
In short: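 Miniaturised shake-flask, 96-well: 4 µL of 10 mM DMSO stock dried down, then phosphate-buffered saline pH 6.5 added; shaken 24 h at 25 °C, centrifuged 3500 g for 15 min. Supernatant quantified by HPLC-DAD against a 10–220 µM calibration curve prepared in DMSO.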

[6] = Lipophilicity, log P of the compound in octanol/buffer incubated for 2 hrs under shaking condition by shake flask based HPLC-UV method; assay type: physicochemical
In short: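 LogD at pH 7.4 by miniaturised shake-flask in deep-well plates. Compound partitioned between equal volumes of 1-octanol and PBS pH 7.4, shaken vigorously 2 h at 25 °C. Phases separated, each analysed by HPLC-UV with diode array detection. LogD calculated from peak areas in octanol and buffer.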

[7] = Metabolic stability in human liver microsome assessed as parent compound remaining after 30 mins by LC-MS/MS analysis; assay type: ADME; details: liver microsomes, read-out: Stability
In short: (§2)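 Compound at 1 µM incubated with liver microsomes at 0.4 mg/mL, 37 °C for 30 min. Human microsomes were mixed gender, rat were male IGS, mouse were male CD1. Quenched with ice-cold acetonitrile containing internal standard and centrifuged. Parent disappearance measured by LC-MS/MS, with half-life and clearance from standard equations.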

[8] = Metabolic stability in rat liver microsome assessed as parent compound remaining after 30 mins by LC-MS/MS analysis; assay type: ADME; details: liver microsomes, read-out: Stability; in short: as §2
[9] = Metabolic stability in CD-1 mouse liver microsome assessed as parent compound remaining after 30 mins by LC-MS/MS analysis; assay type: ADME; details: liver microsomes, read-out: Stability; in short: as §2
[10] = Metabolic stability in human liver microsome assessed as intrinsic clearance measured for 30 mins by LC-MS/MS analysis; assay type: ADME; details: liver microsomes, read-out: CLH; in short: as §2
[11] = Metabolic stability in rat liver microsome assessed as intrinsic clearance measured for 30 mins by LC-MS/MS analysis; assay type: ADME; details: liver microsomes, read-out: CLH; in short: as §2
[12] = Metabolic stability in CD-1 mouse liver microsome assessed as intrinsic clearance measured for 30 mins by LC-MS/MS analysis; assay type: ADME; details: liver microsomes, read-out: CLH; in short: as §2

Row | SMILES | MIC90 [1] | MIC90 [2] | further results
1 | O=C(O)c1c[nH]c2c([N+](=O)[O-])cc(C(F)(F)F)cc2c1=O | 62.5 µM (≈ 18.9 µg/mL) | > 125 µM | –
2 | O=C(NCCc1ccc(C(F)(F)F)cc1)c1c[nH]c2c([N+](=O)[O-])cc(C(F)(F)F)cc2c1=O | < 0.244 µM | < 0.244 µM | MIC90 [3]: 0.9 µM; CC50 at 20 h [4]: > 20 µM; solubility thermodynamic at 24 h [5]: < 5 µM; logD at 2 h [6]: 4.4; remaining at 0.5 h [7]: 68%; remaining at 0.5 h [8]: 68%; remaining at 0.5 h [9]: 67%; microsomal CLint [10]: 31.7 µL/min/mg; microsomal CLint [11]: 33.2 µL/min/mg; microsomal CLint [12]: 33.3 µL/min/mg
3 | O=C(NCc1cccc(Cl)c1)c1c[nH]c2c([N+](=O)[O-])cc(C(F)(F)F)cc2c1=O | > 125 µM | 2.99 µM (≈ 1.27 µg/mL) | –
4 | CCOC(=O)c1c[nH]c2c([N+](=O)[O-])cc(C(F)(F)F)cc2c1=O | < 0.244 µM | < 0.244 µM | –
5 | O=c1c(Br)c[nH]c2c([N+](=O)[O-])cc(C(F)(F)F)cc12 | 1.6 µM (≈ 0.539 µg/mL) | 16 µM (≈ 5.39 µg/mL) | –
6 | O=C(Nc1cccc(C(F)(F)F)c1)c1cnc2c([N+](=O)[O-])cc(C(F)(F)F)cc2c1Cl | 0.7 µM (≈ 0.325 µg/mL) | 31.2 µM (≈ 14.5 µg/mL) | –
7 | O=C(NCCc1ccc(F)cc1)c1c[nH]c2c([N+](=O)[O-])cc(C(F)(F)F)cc2c1=O | < 0.244 µM | 0.9 µM (≈ 0.381 µg/mL) | MIC90 [3]: 2 µM; CC50 at 20 h [4]: > 20 µM; solubility thermodynamic at 24 h [5]: < 5 µM; logP at 2 h [6]: 4; remaining at 0.5 h [7]: 73%; remaining at 0.5 h [8]: 75%; remaining at 0.5 h [9]: 56%; microsomal CLint [10]: 25.9 µL/min/mg; microsomal CLint [11]: 23.4 µL/min/mg; microsomal CLint [12]: 48.8 µL/min/mg
8 | O=C(NCCc1ccc(Cl)cc1)c1c[nH]c2c([N+](=O)[O-])cc(C(F)(F)F)cc2c1=O | < 0.244 µM | < 0.244 µM | MIC90 [3]: 1.9 µM; CC50 at 20 h [4]: > 20 µM; solubility thermodynamic at 24 h [5]: < 5 µM; logD at 2 h [6]: 4.3; remaining at 0.5 h [7]: 75%; remaining at 0.5 h [8]: 80%; remaining at 0.5 h [9]: 76%; microsomal CLint [10]: 24.3 µL/min/mg; microsomal CLint [11]: 18.4 µL/min/mg; microsomal CLint [12]: 23 µL/min/mg
9 | NNC(=O)c1c[nH]c2c([N+](=O)[O-])cc(C(F)(F)F)cc2c1=O | > 125 µM | > 125 µM | –
10 | O=C(NCc1ccc(F)cc1)c1c[nH]c2c([N+](=O)[O-])cc(C(F)(F)F)cc2c1=O | > 125 µM | 8.1 µM (≈ 3.32 µg/mL) | –
11 | Cc1ccc(CCNC(=O)c2c[nH]c3c([N+](=O)[O-])cc(C(F)(F)F)cc3c2=O)cc1 | > 125 µM | 0.244 µM (≈ 0.102 µg/mL) | –
12 | O=c1cc[nH]c2c([N+](=O)[O-])cc(C(F)(F)F)cc12 | 62.5 µM (≈ 16.1 µg/mL) | 16 µM (≈ 4.13 µg/mL) | –
13 | O=C(NCc1ccc(Cl)cc1)c1c[nH]c2c([N+](=O)[O-])cc(C(F)(F)F)cc2c1=O | > 125 µM | 7.4 µM (≈ 3.15 µg/mL) | –
14 | O=C(NCc1ccc(F)c(F)c1)c1c[nH]c2c([N+](=O)[O-])cc(C(F)(F)F)cc2c1=O | 7 µM (≈ 2.99 µg/mL) | 31.3 µM (≈ 13.4 µg/mL) | –
15 | O=C(NCc1ccccc1Cl)c1c[nH]c2c([N+](=O)[O-])cc(C(F)(F)F)cc2c1=O | 0.5 µM (≈ 0.213 µg/mL) | 0.8 µM (≈ 0.341 µg/mL) | –
16 | O=C(NCc1cccc(F)c1)c1c[nH]c2c([N+](=O)[O-])cc(C(F)(F)F)cc2c1=O | 0.5 µM (≈ 0.205 µg/mL) | 3 µM (≈ 1.23 µg/mL) | –
17 | Cc1cccc(CNC(=O)c2c[nH]c3c([N+](=O)[O-])cc(C(F)(F)F)cc3c2=O)c1 | < 0.244 µM | 2.9 µM (≈ 1.18 µg/mL) | –
18 | NNC(=O)c1ccncc1 [ISONIAZID] | – | – | MIC90 [3]: 3.5 µM
19 | COc1c(N2C[C@@H]3CCCN[C@@H]3C2)c(F)cc2c(=O)c(C(=O)O)cn(C3CC3)c12 [MOXIFLOXACIN] | – | – | MIC90 [3]: 0.1 µM
20 | CO[C@H]1/C=C/O[C@@]2(C)Oc3c(C)c(O)c4c(O)c(c(/C=N/N5CCN(C)CC5)c(O)c4c3C2=O)NC(=O)/C(C)=C\C=C\[C@H](C)[C@H](O)[C@@H](C)[C@@H](O)[C@@H](C)[C@H](OC(C)=O)[C@@H]1C [RIFAMPIN] | 0.01 µM (≈ 0.00823 µg/mL) | 0.01 µM (≈ 0.00823 µg/mL) | –

Source: ChEMBL document CHEMBL5620388, “Quinolone analogues of benzothiazinone: Synthesis, antitubercular structure-activity relationship and ADME profiling” (Eur J Med Chem, 2023)
